Source: PubChem (several laboratories)
INS promoter inh – inhibitors of insulin promoter-driven GFP, primary screen, imaging, TRM-6 cells (human fetal islet line), eGFP reporter, cell count; hit rate 0.9% among 130,000; reporter expression induced with tamoxifen; inhibition, % at 2 µM;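 active means inhibition above the mean plus 3 SD, with well images judged a real hit on visual review, cut at about 60% in these data, passing the limit was not always enough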
Yeast lifespan up – compounds extending yeast replicative lifespan, primary screen, S. cerevisiae, OD615. S. cerevisiae growth with nicotinamide; deaD strain in restrictive glucose medium. inhibition of the nicotinamide effect, % at 10 µM. hit rate 0.68% among 130,000. AID 775, 2007;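 active means inhibition above a set limit, placed 3 SD over the median of all compounds, cut at about 26% in these data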
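Test system – modified budding yeast, DeaD strain · Compound – single dose 10 µM compound, 0.25% DMSO · Times – culture preincubation 4 h, compound exposure 48 h, both 30 °C · Detection – optical density (absorbance) at 615 nm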
RAM inhibit – inhibitors of the yeast RAM network, primary screen, dse1pr::URA3 reporter, 5-FOA selection; hit rate 1.8% among 190,000; S. cerevisiae dse1pr::URA3 reporter, 5-FOA growth OD615, 2 d; analog-sensitive cbk1-as2 kinase mutant strain; inhibition, % at 50 µM;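 active means inhibition above a set limit, 3 SD over mean compound inhibition, cut at about 8.4% in these data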;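 further: inhibition rescues growth on 5-FOA so higher OD means more RAM inhibition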
Insulin prom up – insulin promoter activators in MIN6 cells, imaging, high-content screening, mouse beta cells | hit rate 0.3% among 190,000 | MIN6 insulin promoter-GFP reporter; stronger effect = higher value | z-score at 5 µM;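 active means z-score above 3 at 5 µM with at least 500 cells counted in the well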
BB579 growth dn – growth inhibitors of yeast BB579 in restrictive medium, primary screen, yeast lifespan-shortening project, S. cerevisiae; OD615, 48 h; inhibition, % at 10 µM; hit rate 0.51% among 140,000; AID 804, 2007;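 active means inhibition above a set limit, 3 SD over the mean compound inhibition, cut at about 44% in these data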
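System: Saccharomyces cerevisiae DeaD strain BB579, replicative lifespan model yeast. Buffer or medium: restrictive glucose-based CSMM-D medium. Doses: one dose, 10 µM compound with 0.25% DMSO. Timing: 4 h preincubation and 48 h exposure at 30 °C. Detection: turbidity as optical density at 615 nm. Benchmarks: amphotericin B 10 µg/mL, positive.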
Numbers stand for hits; 0 = inactive; - = not tested or not shown. Shown are actives, neighbours in structure and some others; about 3% of the full set was active somewhere.

SMILES	INS promoter inh	Yeast lifespan up	RAM inhibit	Insulin prom up	BB579 growth dn
CCC(Sc1nc2c(cnn2-c2ccc(Cl)cc2)c(=O)[nH]1)C(=O)OC (stereo not given)	80	0	0	0	0
CCCCNC(=S)NCc1ccc2c(c1)cc(C)n2C	0	0	0	0	45
O=C(OCc1ccccc1)/C(=C/c1ccc(Cl)cc1)NC(=O)c1ccccc1Cl	-	0	9.2	0	0
COc1cc(NC(=O)CSc2nc3ccccc3n2-c2ccccc2)c(C)cc1[N+](=O)[O-]	0	0	0	0	0
COc1ccc(-c2nc(N3CCCC3)[nH]c(=O)c2C#N)cc1	0	0	0	-	0
Cc1cc(C)nc(SCc2ccc(C(=O)O)o2)n1	-	0	0	-	0
CCC(=O)NC(=S)NNC(=O)c1ccc(OC)cc1	0	0	0	0	0
NC(=O)CSc1cn(Cc2ccc(F)cc2)c2ccccc12	0	-	0	0	-
CCCCNC(=O)COC(=O)c1ccc(C)c(NC(=O)c2ccco2)c1	0	-	0	0	-
CC1(C)CC2CC(C)(CN2C(=S)NC(=O)c2ccccc2Cl)C1 (stereo not given)	-	28.8	0	0	0
CCN(CC)c1ccc(/C=C/c2cc(-c3ccccc3)c3ccccc3n2)cc1	-	-	-	15	-
Cc1cc(Cl)ccc1N=C1N=C(N)c2ccccc21	0	0	8.9	0	0
C=C(C)C1CC=C(C)/C(=N/NC(=O)c2ccc(NC(=O)CCC)cc2)C1 (stereo not given)	83	0	0	0	0
COc1cc(/C=C/C(=O)O)cc(S(=O)(=O)Nc2ccc3nc(SC)sc3c2)c1OC	-	-	0	0	-
CCCc1nccn1S(=O)(=O)c1cc(OC)ccc1OC	75.0	0	0	0	0
Cc1ccc(-c2noc(CN(C(=O)CCCCCN3C(=O)c4ccccc4C3=O)C(C)C)n2)cc1	0	0	9.8	0	0
C=CCN1C(=O)C(Cc2ccc(Br)cc2)S/C1=N\N=C\c1ccco1 (stereo not given)	-	0	10.0	0	0
COc1ccc(-c2oc(/N=C/N3CCOCC3)c(C#N)c2-c2ccc(OC)cc2)cc1	-	0	9.1	0	0
CCCCCCCCCOC(=O)C(CC(=O)O)N1CCOCC1 (stereo not given)	67.9	29.4	0	-	0
O=C(Nc1cccc(C(F)(F)F)c1)C(=O)N1CCCCC1	-	-	0	0	-
O=C(CNC(=O)c1ccco1)N/N=C/c1cccs1	-	-	-	0	-
COC(=O)c1[nH]c2cccc(Cl)c2c1NC(=O)CN(C)C1CCCCC1	0	0	0	3.5	0
CCCN(CCC)C(=O)CSc1nc2c(sc(=S)n2-c2ccc(OCC)cc2)c(=O)[nH]1	0	-	0	-	-
CCCC(=O)Nc1ccc(C(=O)NNC(=S)NC(=O)c2ccc(Br)o2)cc1	-	-	0	0	-
O=C(CSc1nc(O)c(C2CCCCC2)c(=O)[nH]1)N1CCOCC1	0	-	0	0	-
SMILES	INS promoter inh	Yeast lifespan up	RAM inhibit	Insulin prom up	BB579 growth dn
O=C1N(Cc2cccnc2)C[C@@H]2C[C@@H](c3ccc4nsnc4c3)N3CCC[C@@]123	-	-	0	0	-
O=C(NCCSCc1ccc(Cl)cc1)c1cccs1	-	-	-	0	-
O=C1Nc2ccccc2N=C(c2ccccc2)c2ccccc21	-	-	-	0	-
N#CC1(Cc2ccc([N+](=O)[O-])cc2)c2ccccc2C=CN1C(=O)c1ccccc1 (stereo not given)	0	0	0	-	0
CC(=O)NS(=O)(=O)c1ccc(NC(=O)CSc2ccc(C)cc2)cc1	-	-	0	0	-
CC1=CC(=O)C=C(C)C1=NOc1ccc([N+](=O)[O-])cc1	100	-	0	0	-
COc1cc(C(=O)NC(=S)Nc2nccs2)cc(OC)c1OC	-	-	0	0	-
Cc1sc2ncn(C(C)C(=O)OC3CCCCC3)c(=O)c2c1C (stereo not given)	0	27	0	0	0
O=c1cc(-c2c(F)c(F)c(F)c(F)c2F)oc2c(F)c(F)c(F)c(F)c12	-	105.9	0	0	0
CCOC(=O)C1=C(c2ccccc2)O/C(=C(\C(=O)OC)C(F)(F)F)S1	0	0	11	-	0
CN(C)CCCNC1=CC(=O)CC(c2ccccc2)C1 (stereo not given)	83.3	-	0	0	-
Cc1ccc(Nc2nc(Cl)c(C=O)s2)cc1Cl	-	-	0	-	-
C=CS(=O)(=O)c1ccc(Oc2ccc(S(=O)(=O)C=C)cc2)cc1	0	60.8	0	0	0
O=C(NCC1CCCN(C(=O)CN2CCCCC2)C1)c1ccccc1Cl (stereo not given)	-	-	-	0	-
